Reference: ChEMBL document CHEMBL1151806, “Indolizidine, antiinfective and antiparasitic compounds from Prosopis glandulosa var. glandulosa” (J Nat Prod, 2009)
≈ marks a conversion by molar mass, not a printed value. Calls of active or inactive are those of the source. The rule behind the calls is not given here.

Experiments:
Plasmodium falciparum [1] = experiment: Antimalarial activity after 72 hrs against chloroquine-resistant Plasmodium falciparum W2 by pLDH activity; format: functional, organism-based; details: W2, 72 h
In short: (§1)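 P. falciparum-infected red cells (2% parasitemia, 2% hematocrit) in RPMI-1640 with 10% human serum and 60 μg/mL amikacin, exposed to serial sample concentrations. Gassed with 90% N2/5% O2/5% CO2, incubated 37 °C for 72 h. Parasite LDH activity read colorimetrically with Malstat reagent.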

Staphylococcus aureus [2] = experiment: Antimicrobial activity against methicillin-resistant Staphylococcus aureus ATCC 43300 by NCCLS method; format: functional, organism-based
In short: (§2)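 Samples serially diluted in 20% DMSO/saline, tested in duplicate. Inocula set by OD630: C. albicans RPMI pH 4.5, 1·10^4 CFU/mL; C. neoformans Sabouraud dextrose, 1·10^5; MRSA cation-adjusted Mueller-Hinton pH 7.3, 5·10^5; M. intracellulare 7H9/OADC + 5% Alamar Blue pH 7.3, 2·10^6; A. fumigatus RPMI pH 7.3 + 5% Alamar Blue, 3·10^4.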

Plasmodium falciparum [3] = experiment: Antimalarial activity after 72 hrs against […] Plasmodium falciparum D6 by pLDH activity; format: functional, organism-based; details: D6, 72 h; in short: as §1
[4] = Selectivity index, IC50 for african green monkey (Cercopithecus aethiops) Vero cells to IC50 for chloroquine-sensitive Plasmodium falciparum D6; format: functional
In short: (§3)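 Selectivity index = IC50 against VERO cells divided by IC50 against P. falciparum (D6 or W2, respectively), each from the corresponding in-house assay.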

[5] = Selectivity index, IC50 for african green monkey (Cercopithecus aethiops) Vero cells to IC50 for […]; format: functional; in short: as §3
[6] = system: Mycobacterium intracellulare; experiment: Antimicrobial activity against Mycobacterium intracellular ATCC 23068 by alamar blue assay; format: functional, organism-based
In short: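 Samples serially diluted in 20% DMSO/saline, tested in duplicate. Inocula set by OD630: C. albicans RPMI pH 4.5, 1·10^4 CFU/mL; C. neoformans Sabouraud dextrose, 1·10^5; MRSA cation-adjusted Mueller-Hinton pH 7.3, 5·10^5; M. intracellulare 7H9/OADC + 5% Alamar Blue pH 7.3, 2·10^6; A. fumigatus RPMI pH 7.3 + 5% Alamar Blue, 3·10^4. Read at 630 nm or 544ex/590em before and after incubation.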

Leishmania donovani = experiment: Antileishmanial activity against Leishmania donovani promastigotes after 48 hrs by alamar blue assay; format: functional, organism-based
Cryptococcus neoformans [7] = experiment: Antimicrobial activity against Cryptococcus neoformans ATCC 90113 by NCCLS method; format: functional, organism-based; in short: as §2
Candida albicans [8] = experiment: Antimicrobial activity against Candida albicans ATCC 90028 by NCCLS method; format: functional, organism-based; in short: as §2
Aspergillus fumigatus [9] = experiment: Antimicrobial activity against Aspergillus fumigatus ATCC 90906 by alamar blue assay; format: functional, organism-based; in short: as §2
Vero [10] = experiment: Cytotoxicity against african green monkey Vero cells at 4760 ng/mL; format: cell-based, Chlorocebus sabaeus
[11] = system: Mycobacterium intracellulare; experiment: Antimicrobial activity against Mycobacterium intracellular ATCC 23068 by alamar blue assay in presence of 5% human serum; format: functional, organism-based
Aspergillus fumigatus [12] = experiment: Antimicrobial activity against Aspergillus fumigatus ATCC 90906 by alamar blue assay in presence of 5% human serum; format: functional, organism-based
Candida albicans [13] = experiment: Antimicrobial activity against Candida albicans ATCC 90028 by NCCLS method in presence of 5% human serum; format: functional, organism-based
Cryptococcus neoformans [14] = experiment: Antimicrobial activity against Cryptococcus neoformans ATCC 90113 by NCCLS method in presence of 5% human serum; format: functional, organism-based
Staphylococcus aureus [15] = experiment: Antimicrobial activity against methicillin-resistant Staphylococcus aureus ATCC 43300 by NCCLS method in presence of 5% human serum; format: functional, organism-based
Vero [16] = experiment: Cytotoxicity against african green monkey Vero cells after 48 hrs by neutral red assay; format: cell-based, Chlorocebus sabaeus; details: Chlorocebus sabaeus, Vero, 48 h; read-out: IC50
In short: (§4)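 Cells seeded at 25,000/well, incubated 24 h, then exposed to samples for 48 h. Viable cells measured by Neutral Red uptake. IC50 from logarithmic plots of growth inhibition vs concentration. Doxorubicin positive control, DMSO vehicle control.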

LLC-PK1 = experiment: Cytotoxicity against pig LLC-PK1 cells after 48 hrs by neutral red assay; format: cell-based, Sus scrofa; details: Sus scrofa, LLC-PK1, 48 h; read-out: IC50; in short: as §4
KB = experiment: Cytotoxicity against human KB cells after 48 hrs by neutral red assay; format: functional, cell-based; in short: as §4
BT-549 = experiment: Cytotoxicity against human BT549 cells after 48 hrs by neutral red assay; format: functional, cell-based; details: BT-549, 48 h; in short: as §4
SK-OV-3 = experiment: Cytotoxicity against human SKOV3 cells after 48 hrs by neutral red assay; format: functional, cell-based; details: SK-OV-3, 48 h; in short: as §4
SK-MEL = experiment: Cytotoxicity against human SK-MEL cells after 48 hrs by neutral red assay; format: functional, cell-based; in short: as §4
Vero [17] = experiment: Cytotoxicity against african green monkey Vero cells; format: cell-based; details: Chlorocebus sabaeus; in short: as §4
[18] = Candida albicans, ATCC 90028, read-out: IC50
[19] = Aspergillus fumigatus, ATCC 90906, read-out: IC50
[20] = Aspergillus fumigatus, ATCC 90906

| Compound | IC50 (Staphylococcus aureus [2]) [µg/mL] | IC50 (Plasmodium falciparum [3]) [µg/mL] | Ratio IC50 [4] | Ratio IC50 [5] | IC50 [6] [µg/mL] | IC50 (Leishmania donovani) [µg/mL] | IC90 (Leishmania donovani) [µg/mL] | IC50 (Cryptococcus neoformans [7]) [µg/mL] | IC50 (Vero [10]) | MIC [6] | MBC [6] | Activity [11] | Activity (Aspergillus fumigatus [12]) | Activity (Candida albicans [13]) | MFC (Candida albicans [8]) | Activity (Cryptococcus neoformans [14]) | Activity (Staphylococcus aureus [15]) | IC50 (Vero [16]) [µg/mL] | also measured |
| --- | --- | --- | --- | --- | --- | --- | --- | --- | --- | --- | --- | --- | --- | --- | --- | --- | --- | --- | --- |
| C[C@H]1N[C@@H](CCCCCCCCCCC2=C[C@@H](CCCCCCCCCC[C@@H]3CC[C@H](O)[C@@H](C)N3)[C@@H]3CCCN3C2)CC[C@H]1O.Cl.Cl | 3 | 0.38 | >12.5 | >16.4 | 10 | 0.7 | 1.2 | 0.85 | Non-toxic |  |  |  |  |  |  |  |  |  | IC50 (Plasmodium falciparum [1]): 0.29 µg/mL; MFC (Cryptococcus neoformans [7]): 2.5 µg/mL; MIC (Cryptococcus neoformans [7]): 1.25 µg/mL; IC50 (Candida albicans [8]; [18]): 7.5 µg/mL; IC50 (Aspergillus fumigatus [9]; [19]): 6.5 µg/mL |
| C[C@@H]1N[C@H](CCCCCCCCCCC2=C[C@@H](CCCCCCCCCC[C@@H]3CC[C@@H](O)[C@H](C)N3)[C@@H]3CCCN3C2)CC[C@H]1O.Cl.Cl | 3 | 0.6 | >7.9 | >8.5 | 9.5 |  | 7 | 2 | Non-toxic | 20 µg/mL |  |  |  |  |  |  |  |  | IC50 (Candida albicans [8]): Not Active; IC50 (Aspergillus fumigatus [9]): Not Active |
| C[C@@H]1N[C@H](CCCCCCCCCCC2=C[C@@H](CCCCCCCCCC[C@@H]3CC[C@@H](O)[C@H](C)N3)[C@@H]3CCCN3C2)CC[C@H]1O |  |  |  |  |  |  |  |  |  |  | inactive | Active | Active | Active | inactive | Active | Active |  | MIC (Candida albicans [8]): inactive; MFC (Aspergillus fumigatus [9]): inactive; MIC (Aspergillus fumigatus [9]): inactive |
| C[C@H]1N[C@@H](CCCCCCCCCCC2=C[C@@H](CCCCCCCCCC[C@@H]3CC[C@H](O)[C@@H](C)N3)[C@@H]3CCCN3C2)CC[C@H]1O |  |  |  |  |  |  |  |  |  | inactive | inactive | Active | Active | Active | inactive | Active | Active |  | MBC (Staphylococcus aureus [2]): inactive; MIC (Candida albicans [8]): inactive; MFC (Aspergillus fumigatus [9]): inactive |
| C[C@@H]1CC[C@H]2[C@@H](C)C(=O)O[C@@H]3O[C@@]4(C)CC[C@@H]1[C@]32OO4 [ARTEMISININ] |  | 0.016 (≈ 0.0567 µM) |  |  |  |  |  |  | Non-toxic |  |  |  |  |  |  |  |  | > 4.76 | IC50 (LLC-PK1): 0.6 µg/mL (≈ 2.13 µM) |
| CCN(CC)CCCC(C)Nc1ccnc2cc(Cl)ccc12 (centres undefined) [CHLOROQUINE] |  |  |  |  |  |  |  |  | Non-toxic |  |  |  |  |  |  |  |  |  |  |
| O=C(O)c1cn(C2CC2)c2cc(N3CCNCC3)c(F)cc2c1=O [CIPROFLOXACIN] |  |  |  |  |  |  |  |  |  | 0.63 µg/mL (≈ 1.9 µM) | inactive |  |  |  |  |  |  |  | MBC (Staphylococcus aureus [2]): inactive; MIC (Staphylococcus aureus [2]): 0.3 µg/mL (≈ 0.905 µM) |
| COc1cccc2c1C(=O)c1c(O)c3c(c(O)c1C2=O)C[C@@](O)(C(=O)CO)C[C@@H]3O[C@H]1C[C@H](N)[C@H](O)[C@H](C)O1 [DOXORUBICIN] |  |  |  |  |  |  |  |  |  |  |  |  |  |  |  |  |  | 3.2 (≈ 5.89 µM) | IC50 (KB): < 0.55 µg/mL; IC50 (BT-549): < 0.55 µg/mL; IC50 (SK-OV-3): < 0.55 µg/mL; IC50 (LLC-PK1): < 0.55 µg/mL; IC50 (SK-MEL): < 0.55 µg/mL |
| C[C@H]1N[C@@H](CCCCCCCCCCC2=C[C@@H](CCCCCCCCCC[C@@H]3CC[C@H](O)[C@@H](C)N3)[C@@H]3CCCN3C2)CC[C@H]1O [ISOPROSOPILOSINE] | 1 (≈ 1.59 µM) | 0.083 (≈ 0.132 µM) | 22 | 12 | 1.5 (≈ 2.38 µM) | 0.26 (≈ 0.413 µM) |  | 0.4 (≈ 0.635 µM) |  |  |  |  |  |  |  |  |  | 1.8 (≈ 2.86 µM) | IC50 (KB): 2.2 µg/mL (≈ 3.49 µM); IC50 (Plasmodium falciparum [1]): 0.15 µg/mL (≈ 0.238 µM); MIC (Staphylococcus aureus [2]): 2.5 µg/mL (≈ 3.97 µM); MFC (Cryptococcus neoformans [7]): 0.63 µg/mL (≈ 1 µM); MIC (Cryptococcus neoformans [7]): 0.63 µg/mL (≈ 1 µM); IC50 (BT-549): 2.5 µg/mL (≈ 3.97 µM); IC50 (SK-OV-3): < 1.1 µg/mL; IC50 (Candida albicans [8]): Not Active; IC50 (SK-MEL): < 1.1 µg/mL; MFC (Aspergillus fumigatus [9]; [20]): 2.5 µg/mL (≈ 3.97 µM); MIC (Aspergillus fumigatus [9]; [20]): 0.16 µg/mL (≈ 0.254 µM); IC50 (Aspergillus fumigatus [9]; [19]): 0.1 µg/mL (≈ 0.159 µM); IC50 (Vero [17]): 1.8 µg/mL (≈ 2.86 µM) |
| C[C@H]1N[C@@H](CCCCCCCCCCC2=C[C@@H](CCCCCCCCCC[C@H]3CC[C@@H](O)[C@@H](C)N3)[C@@H]3CCCN3C2)CC[C@H]1O [JULIPROSOPINE] | 3.5 (≈ 5.56 µM) | 0.22 (≈ 0.349 µM) | 23 | 13 | 6 (≈ 9.52 µM) | 0.75 (≈ 1.19 µM) |  | 1.5 (≈ 2.38 µM) |  |  |  | Active | Active | Active | inactive | Active | Active | 5 (≈ 7.94 µM) | IC50 (KB): 6.2 µg/mL (≈ 9.84 µM); IC50 (Plasmodium falciparum [1]): 0.38 µg/mL (≈ 0.603 µM); MBC (Staphylococcus aureus [2]): inactive; IC50 (SK-OV-3): 4.7 µg/mL (≈ 7.46 µM); IC50 (Candida albicans [8]): Not Active; MIC (Candida albicans [8]): inactive; IC50 (SK-MEL): 2.4 µg/mL (≈ 3.81 µM); MFC (Aspergillus fumigatus [9]; [20]): 1.25 µg/mL (≈ 1.98 µM); MIC (Aspergillus fumigatus [9]; [20]): 1.25 µg/mL (≈ 1.98 µM); IC50 (Aspergillus fumigatus [9]; [19]): 0.9 µg/mL (≈ 1.43 µM); IC50 (Vero [17]): 5 µg/mL (≈ 7.94 µM) |
| N=C(N)c1ccc(OCCCCCOc2ccc(C(=N)N)cc2)cc1 [PENTAMIDINE] |  |  |  |  |  | 0.5 (≈ 1.47 µM) | 2 (≈ 5.87 µM) |  |  |  |  |  |  |  |  |  |  |  |  |
| C[C@@H]1N[C@H](CCCCCCCCCCc2cc(CCCCCCCCCC[C@@H]3CC[C@@H](O)[C@H](C)N3)c3[n+](c2)CCC3)CC[C@H]1O.[Cl-] [PROSOPILOSIDINE DIHYDROCHLORIDE] | 1.5 | 0.43 | >11.1 | >17.6 | 3.5 | 2.8 | 8 | 1.5 | Non-toxic | 10 µg/mL | inactive | Active | Active | Active | inactive | Active | Active |  | MIC (Staphylococcus aureus [2]): 2.5 µg/mL; MFC (Cryptococcus neoformans [7]): 2.5 µg/mL; MIC (Cryptococcus neoformans [7]): 2.5 µg/mL; MIC (Candida albicans [8]; Candida albicans, ATCC 90028): 20 µg/mL; IC50 (Candida albicans [8]; [18]): 15 µg/mL; IC50 (Aspergillus fumigatus [9]): Not Active; MFC (Aspergillus fumigatus [9]): inactive; MIC (Aspergillus fumigatus [9]): inactive |
